Values after ≈ are worked out from the molar mass of the structure shown.
Key:
Pseudomonas aeruginosa [1] = assay: Antibacterial activity against Pseudomonas aeruginosa PAO1 assessed as growth inhibition after 18 to 20 hrs in presence of PMBN by broth microdilution assay; assay type: functional; details: time 18-20 hrs
Outline: (§1)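 Broth microdilution per EUCAST guidelines in Müller-Hinton broth II (Ca2+/Mg2+ supplemented, pH 7.3). Colonies from overnight LB-agar plates were suspended to OD600 0.08–0.13, diluted 1:100, final inoculum 5 × 10^5 CFU/mL. PMBN at 2 μg/mL was added to the inoculum where indicated. Incubation 37 °C, 18–20 h. MIC was the lowest concentration with no visible growth. At least three independent experiments.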

Pseudomonas aeruginosa [2] = assay: Antibacterial activity against Pseudomonas aeruginosa PAO1 assessed as growth inhibition after 18 to 20 hrs by broth microdilution assay; assay type: functional; details: time 18-20 hrs
Outline: (§2)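 Overnight LB-agar colonies suspended to OD600 0.08–0.13, diluted 1:100; final inoculum 5 × 10^5 CFU/mL. 37 °C, 18–20 h, humid. MIC = lowest concentration without visible growth; range from at least three independent experiments.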

Pseudomonas aeruginosa [3] = assay: Antibacterial activity against Pseudomonas aeruginosa PA14 harboring LecB deletion mutant assessed as growth inhibition after 18 to 20 hrs by broth microdilution assay; assay type: functional; details: time 18-20 hrs; outline: as §2
Pseudomonas aeruginosa [4] = assay: Antibacterial activity against Pseudomonas aeruginosa PA14 harboring LecA deletion mutant assessed as growth inhibition after 18 to 20 hrs by broth microdilution assay; assay type: functional; details: time 18-20 hrs; outline: as §2
Pseudomonas aeruginosa [5] = assay: Antibacterial activity against Pseudomonas aeruginosa PA14 assessed as growth inhibition after 18 to 20 hrs in presence of PMBN by broth microdilution assay; assay type: functional; details: time 18-20 hrs
Outline: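 Cation-supplemented Mueller-Hinton broth II; final inoculum 5 × 10^5 CFU/mL. Incubated at 37 °C for 18–20 h. MIC read visually as the lowest concentration without growth; at least three independent experiments.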

Pseudomonas aeruginosa [6] = assay: Antibacterial activity against Pseudomonas aeruginosa PA14 assessed as growth inhibition after 18 to 20 hrs by broth microdilution assay; assay type: functional; details: time 18-20 hrs; outline: as §2
Staphylococcus carnosus = assay: Antibacterial activity against Staphylococcus carnosus DSM 20501 assessed as growth inhibition after 18 to 20 hrs by broth microdilution assay; assay type: functional; details: time 18-20 hrs; outline: as §2
Escherichia coli [7] = assay: Antibacterial activity against Escherichia coli K-12 MG1655 assessed as growth inhibition after 18 to 20 hrs by broth microdilution assay; assay type: functional; details: time 18-20 hrs; outline: as §2
[8] = Inhibition of Pseudomonas aeruginosa ATCC 33347 LecA expressed in Escherichia coli BL21(DE3) cells incubated for 30 to 60 mins by (N-(fluorescein-5-yl)-N'-(beta-D-(m-aminophenyl)-galactopyranosyl)thiocarbamide) reporter based fluorescence polarization assay
Outline: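 LecA at 40 μM with 20 nM fluorescein-galactoside reporter in TBS/Ca. Test compound serial dilutions in 30% DMSO co-solvent, triplicate. Incubation 30–60 min at room temperature, then fluorescence polarization read (ex 485, em 535 nm), blank-corrected for LecA alone. Four-parameter fit with plateaus fixed by the p-nitrophenyl β-D-galactoside control. At least three independent plates.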

Pseudomonas aeruginosa [9] = assay: Potency index ratio of Me-alpha-D-Gal IC50 to test compound IC50 for Inhibition of Pseudomonas aeruginosa ATCC 33347 LecA expressed in Escherichia coli BL21(DE3) cells
Pseudomonas aeruginosa [10] = assay: Potency index ratio of pNP-beta-D-Gal IC50 to test compound IC50 for Inhibition of Pseudomonas aeruginosa ATCC 33347 LecA expressed in Escherichia coli BL21(DE3) cells
[11] = Cytotoxicity against human A549 cells assessed as growth inhibition at 100 uM after 48 hrs by MTT assay relative to control; assay type: cell-based; details: read-out: GI
Outline: (§3)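 MTT assay: HEK293 or A549 cells seeded at 2 × 10^5 per well. Compounds (final DMSO 1%) were added 24 h after seeding. Living cell mass was read after 48 h.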

[12] = Cytotoxicity against HEK293 cells assessed as growth inhibition at 100 uM after 48 hrs by MTT assay relative to control; assay type: cell-based; details: human, read-out: GI; outline: as §3
Escherichia coli [13] = assay: Antibacterial activity against Escherichia coli DSM 1116 assessed as growth inhibition after 18 to 20 hrs by broth microdilution assay; assay type: functional; details: time 18-20 hrs
Outline: as §1, with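 “7.3). Test range 128 to 0.125 μg/mL, from DMSO stocks.” for “7.3).”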

[14] = Inhibition of Pseudomonas aeruginosa PA14 LecB expressed in Escherichia coli BL21(DE3) cells incubated for 4 to 8 hrs by (N-(fluorescein-5-yl)-N'-(alpha-L-fucopyranosyl ethylene)thiocarbamide) reporter based fluorescence polarization assay
[15] = Inhibition of Pseudomonas aeruginosa PAO1 LecB expressed in Escherichia coli BL21(DE3) cells incubated for 4 to 8 hrs by (N-(fluorescein-5-yl)-N'-(alpha-L-fucopyranosyl ethylene)thiocarbamide) reporter based fluorescence polarization assay

SMILES | MIC (Pseudomonas aeruginosa [1]) | MIC (Pseudomonas aeruginosa [2]) | MIC (Pseudomonas aeruginosa [3]) | MIC (Pseudomonas aeruginosa [4]) | MIC (Pseudomonas aeruginosa [5]) | MIC (Pseudomonas aeruginosa [6]) | MIC (Staphylococcus carnosus) | MIC (Escherichia coli [7]) | IC50 [8] | Ratio IC50 (Pseudomonas aeruginosa [9]) | Ratio IC50 (Pseudomonas aeruginosa [10]) | inhibition at 48 h, 100 µM [11] | inhibition at 48 h, 100 µM [12] | MIC (Escherichia coli [13]) | IC50 [14] | IC50 [15]
O=C(CCn1cc(CCN2CCN(c3cc4c(cc3F)c(=O)c(C(=O)O)cn4C3CC3)CC2)nn1)Nc1ccc(S[C@@H]2O[C@H](CO)[C@H](O)[C@H](O)[C@H]2O)cc1 | 32 µg/mL | > 64 µg/mL | > 64 µg/mL | > 64 µg/mL | 32 µg/mL | > 64 µg/mL | > 64 µg/mL | 16 µg/mL (≈ 20.8 µM) | 28 µM | – | – | – | – | – | – | –
[N-]=[N+]=NCC(=O)Nc1ccc(S[C@@H]2O[C@H](CO)[C@H](O)[C@H](O)[C@H]2O)cc1 | – | – | – | – | – | – | – | – | 31.7 µM | < 3 | < 2 | – | – | – | – | –
O=C(O)c1cn(C2CC2)c2cc(N3CCNCC3)c(F)cc2c1=O [CIPROFLOXACIN] | – | – | 0.05 µg/mL (≈ 0.151 µM) | 0.05 µg/mL (≈ 0.151 µM) | – | – | < 0.125 µg/mL | < 0.125 µg/mL | – | – | – | 18% | 48% | < 0.125 µg/mL | – | –
[N-]=[N+]=NCCC(=O)Nc1ccc(S[C@@H]2O[C@H](CO)[C@H](O)[C@H](O)[C@H]2O)cc1 | – | – | – | – | – | – | – | – | 30.9 µM | < 3 | < 2 | – | – | – | – | –
C[C@@H]1O[C@H](CNS(=O)(=O)c2ccc(CCn3cc(CCN4CCN(c5cc6c(cc5F)c(=O)c(C(=O)O)cn6C5CC5)CC4)nn3)s2)[C@@H](O)[C@H](O)[C@@H]1O | ≥ 64 µg/mL | – | – | – | 64 µg/mL | – | ≥ 64 µg/mL | 16 µg/mL (≈ 20.6 µM) | – | – | – | – | – | 32 µg/mL (≈ 41.2 µM) | 1 µM | 2.53 µM
O=C(CCCn1cc(CN2CCN(c3cc4c(cc3F)c(=O)c(C(=O)O)cn4C3CC3)CC2)nn1)Nc1ccc(S[C@@H]2O[C@H](CO)[C@H](O)[C@H](O)[C@H]2O)cc1 | 4 µg/mL | 16 µg/mL (≈ 20.8 µM) | 8 µg/mL (≈ 10.4 µM) | 8 µg/mL (≈ 10.4 µM) | 4 µg/mL | 8 µg/mL (≈ 10.4 µM) | – | 1 µg/mL (≈ 1.3 µM) | 27.3 µM | – | – | – | – | 2 µg/mL (≈ 2.6 µM) | – | –
O=C(CCn1cc(CN2CCN(c3cc4c(cc3F)c(=O)c(C(=O)O)cn4C3CC3)CC2)nn1)Nc1ccc(S[C@@H]2O[C@H](CO)[C@H](O)[C@H](O)[C@H]2O)cc1 | 4 µg/mL | 16 µg/mL (≈ 21.2 µM) | 8 µg/mL (≈ 10.6 µM) | 8 µg/mL (≈ 10.6 µM) | 8 µg/mL | 8 µg/mL (≈ 10.6 µM) | 32 µg/mL (≈ 42.5 µM) | 2 µg/mL (≈ 2.65 µM) | 32.2 µM | – | – | – | – | – | – | –
O=C(CCCCn1cc(CN2CCN(c3cc4c(cc3F)c(=O)c(C(=O)O)cn4C3CC3)CC2)nn1)Nc1ccc(S[C@@H]2O[C@H](CO)[C@H](O)[C@H](O)[C@H]2O)cc1 | 8 µg/mL | 32 µg/mL (≈ 40.9 µM) | – | – | 2 µg/mL | – | – | 2 µg/mL (≈ 2.56 µM) | 28.3 µM | – | – | – | – | 4 µg/mL (≈ 5.12 µM) | – | –
[N-]=[N+]=NCCCCC(=O)Nc1ccc(S[C@@H]2O[C@H](CO)[C@H](O)[C@H](O)[C@H]2O)cc1 | – | – | – | – | – | – | – | – | 29.9 µM | < 3 | < 2 | – | – | – | – | –

Source: ChEMBL document CHEMBL4673246, “Directing Drugs to Bugs: Antibiotic-Carbohydrate Conjugates Targeting Biofilm-Associated Lectins of Pseudomonas aeruginosa” (J Med Chem, 2020)
